Published values gathered from unrelated publications.
BCHE: Cholinesterase (BCHE, Equus caballus, UniProt P81908)
SLC6A4: Sodium-dependent serotonin transporter (SLC6A4, Homo sapiens, UniProt P31645)

| Compound | target | effect on | mode | technique | notes | IC50 |
| --- | --- | --- | --- | --- | --- | --- |
| CC=C1[C@H]2C=C(C)C[C@]1(N)c1cc(C#N)c(=O)[nH]c1C2 | BCHE | enzyme activity | inhibitor | Ellman |  | 1050 µM |
| CCOc1ccc(C=NNC(=S)NCC(=O)c2ccc(Cl)cc2)cc1 | BCHE | enzyme activity | inhibitor | Ellman |  | 334 µM |
| CC=C1[C@H]2C=C(C)C[C@]1(N(C)C)c1ccc(=O)n(C)c1C2 | BCHE | enzyme activity | inhibitor | Ellman |  | 259 µM |
| COC(=O)[C@H](CCC(=O)Nc1cccc2c1ccn2Cc1cccc(C(N)=O)c1)NC(=O)OCc1ccccc1 | NAD-dependent protein deacetylase sirtuin-3, mitochondrial (SIRT3, Homo sapiens, UniProt Q9NTG7) | enzyme activity | inhibitor |  |  | 3.6 µM |
| O=P(O)(O)Oc1cccc(OP(=O)(O)O)c1 | Signal transducer and activator of transcription 5A, SH2 (Homo sapiens, UniProt P42229) | ligand displacement |  | FP |  | 50 µM |
| CCn1cnc2c(Nc3cccc(Cl)c3)nc(N[C@@H]3CCCC[C@@H]3N)nc21 | Ribosomal protein S6 kinase alpha-3, N-terminal kinase domain (RPS6KA3, Homo sapiens, UniProt P51812) | enzyme activity | inhibitor | FP |  | 1 µM |
| C[C@H](N)Cn1ncc2ccc3c(c21)CCCO3 | D(1A) dopamine receptor (DRD1, Homo sapiens, UniProt P21728) | ligand displacement |  | radioligand |  | 138 µM |
| C#CCN(C)c1nc(NCCCC2CCN(Cc3ccccc3)CC2)c(C#N)cc1C#N | BCHE | enzyme activity | inhibitor | Ellman |  | 1.19 µM |
| NC(N)=S | Urease (Canavalia ensiformis, UniProt P07374) | enzyme activity | inhibitor |  |  | 8.83 µM |
| CC=C1[C@H]2C=C(C)C[C@]1(N)c1cc(OCCCC)c(=O)[nH]c1C2 | BCHE | enzyme activity | inhibitor | Ellman |  | 16.9 µM |
| Clc1ccc2c(C3=CCN(CC[C@@H]4CNc5ccccc54)CC3)c[nH]c2c1 | SLC6A4 | ligand displacement |  | radioligand | cell membranes | 0.205 µM |
| CC=C1[C@H]2C=C(C)C[C@]1(N)c1cc(N)c(=O)[nH]c1C2 | BCHE | enzyme activity | inhibitor | Ellman |  | 525 µM |
| Clc1ccc2c(C3CCN(CCc4c[nH]c5ccccc45)CC3)c[nH]c2c1 | SLC6A4 | ligand displacement |  | radioligand | cell membranes | 0.0021 µM |
